Published values gathered from unrelated publications.
Lines come from different studies, so protocols differ. ≈ marks a conversion by molar mass, not a printed value.

SMILES | target or system | test | system | conditions | measurement | value
CCCS(=O)(=O)Oc1ccc(C=NNC(=O)CSc2nc3c(C)cccc3c(=O)n2-c2ccccc2)cc1OC | Salmonella enterica | microbial growth, broth dilution | TYPHIMURIUM |  | MIC | 49 µg/mL (≈ 84.4 µM)
CC(C)(C)c1cc(NC(=O)Nc2ccc(-c3cn4c(n3)sc3cc(OCCN5CCOCC5)ccc34)cc2)no1 | BJ | cell growth or viability |  | 72 h | GI50 | > 10 µM
CN(C)c1ccc(CNc2ccc(C(=O)O)cc2)cc1 | NCI-H69 | cell growth or viability, resazurin |  | 72 h | IC50 | > 100 µM
COc1ccc(-n2nc(C(=O)c3ccc(Nc4cnccn4)cc3)sc2=N)cc1 | Salmonella enterica | microbial growth, broth dilution | ATCC13076 TYPHIMURIUM |  | MIC | 50 µg/mL (≈ 124 µM)
CN(C)CCNC(=O)c1ccc(-c2nc3ccc4[nH]ncc4c3c3c2CCCC3)cc1 | BJ | cell growth or viability |  | 72 h | GI50 | > 10 µM
CC(=O)C1=NN(c2ccc([N+](=O)[O-])cc2)C(=C(C#N)C(=O)c2ccc(Nc3cnccn3)cc2)S1 | Salmonella enterica | microbial growth, broth dilution | ATCC13076 TYPHIMURIUM |  | MIC | 12.5 µg/mL (≈ 25.7 µM)
Cc1n[nH]c2ccc3nc(-c4ccc(C(=O)NCCN(C)C)cc4F)c4c(c3c12)CCCCC4 | BJ | cell growth or viability |  | 72 h | GI50 | > 10 µM
O=C(N[C@H](CO)[C@H](O)c1ccc([N+](=O)[O-])cc1)C(Cl)Cl | Salmonella enterica | microbial growth, broth dilution | ATCC13076 TYPHIMURIUM |  | MIC | 6.25 µg/mL (≈ 19.3 µM)
COc1cccc(CNc2ccc(C(=O)O)cc2)c1 | NCI-H69 | cell growth or viability, resazurin |  | 72 h | IC50 | > 100 µM
CS(=O)(=O)Oc1ccc(C=NNC(=O)CSc2nc3ccc(Cl)cc3c(=O)n2-c2ccccc2)cc1 | Salmonella enterica | microbial growth, well diffusion | TYPHIMURIUM | 20 µg/mL | inhibition zone | 2 mm
Cc1n[nH]c2ccc3nc(-c4ccc(C(=O)NCCN(C)C)cc4)c4c(c3c12)CCCC4 | BJ | cell growth or viability |  | 72 h | GI50 | 7.16 µM
CCS(=O)(=O)Oc1ccc(C=NNC(=O)CSc2nc3ccc(Cl)cc3c(=O)n2-c2ccccc2)cc1 | Salmonella enterica | microbial growth, broth dilution | TYPHIMURIUM |  | MIC | 21 µg/mL
CC(=O)C1=NN(c2ccccc2)C(=C(C#N)C(=O)c2ccc(Nc3cnccn3)cc2)S1 | Salmonella enterica | microbial growth, broth dilution | ATCC13076 TYPHIMURIUM |  | MIC | 100 µg/mL (≈ 227 µM)
CN(C)CCNC(=O)c1ccc(-c2nc3ccc4[nH]ncc4c3c3c2CCCCC3)cc1 | BJ | cell growth or viability |  | 72 h | GI50 | 8.63 µM
O=C(O)c1ccc(NCc2ccc([N+](=O)[O-])cc2)cc1 | NCI-H69 | cell growth or viability, resazurin |  | 72 h | IC50 | > 100 µM
O=C(O)c1cn(C2CC2)c2cc(N3CCNCC3)c(F)cc2c1=O | Salmonella enterica | microbial growth, well diffusion | TYPHIMURIUM | 20 µg/mL | inhibition zone | 4 mm
COc1cc(CNc2ccc(C(=O)O)cc2)cc(OC)c1O | NCI-H69 | cell growth or viability, resazurin |  | 72 h | IC50 | > 100 µM
Nc1ccc(S(=O)(=O)Nc2ncccn2)cc1 | Bacillus cereus | microbial growth, well diffusion |  | 20 µg/mL | inhibition zone | 3 mm
Cc1nc(Nc2ncc(C(=O)Nc3c(C)cccc3Cl)s2)cc(N2CC[C@H](O)C2)n1 | JVM-2 | cell growth or viability, ATP luminescence |  | 10 µM, 72 h | inhibition | 61%
